Screening results as filed in PubChem BioAssay.
Platelet DG rel – modulates dense granule release in human platelets. human platelet-rich plasma, SFLLRN dense granule ATP release, luminescence. inhibition, %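 (compounds screened at 7.5 µM in platelet-rich plasma)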. 0.22% of 300,000 active. AID 1663;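 active = mean replicate score, as percent of positive control, at or above 50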
SENP6 block – blocks the human protease SENP6. AID 2599. Recombinant SENP6 catalytic domain, aminoluciferin luminescence. inhibition, % at 10 µM. 1.8% of 330,000 active. Q9GZR1;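 active = inhibition above about 50% at the single tested dose, limit read from the data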;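 also: plate controls were DMSO wells with enzyme for no effect and DMSO wells lacking enzyme for full effect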
SENP8 block-1 – blocks human SENP8 cleavage of Nedd8 substrate; Q96LD8; recombinant SENP8, Nedd8 substrate fluorescence; inhibition, % at 20 µM; 0.64% of 360,000 active; AID 602440; in the data active = inhibition mostly above about 40%, no sharp cut-off; inactive = mostly below about 27%
SENP7 block – inhibitors of human SENP7 protease. inhibition, % at 5 µM. AID 434973. Q9BQF6. 1.5% of 330,000 active. recombinant SENP7, Z-RLRGG-aminoluciferin luminescence, 40 min;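 active = inhibition above about 50% at the single test dose, limit read from the data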;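 also: plate controls were DMSO with enzyme for no effect and no enzyme buffer wells for full effect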
Target sequence (Q9BQF6 706-1050 limits assumed): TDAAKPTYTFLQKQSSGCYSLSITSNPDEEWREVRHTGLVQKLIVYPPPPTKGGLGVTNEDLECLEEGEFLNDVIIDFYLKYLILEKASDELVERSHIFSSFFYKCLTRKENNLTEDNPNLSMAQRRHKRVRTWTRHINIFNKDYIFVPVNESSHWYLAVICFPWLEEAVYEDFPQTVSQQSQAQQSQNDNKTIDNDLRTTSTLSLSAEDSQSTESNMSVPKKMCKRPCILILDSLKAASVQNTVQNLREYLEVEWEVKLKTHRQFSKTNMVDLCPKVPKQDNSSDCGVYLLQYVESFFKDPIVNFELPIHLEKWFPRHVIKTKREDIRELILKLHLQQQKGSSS
SENP8 block-2 – SENP8 protease inhibition; purified SENP8, Z-RLRGG-aminoluciferin cleavage, luminescence; inhibition, % at 10 µM; 1.2% of 330,000 active; AID 2540; in the data active = inhibition above about 50%
SENP1 inh – SENP1 (human) catalytic domain inhibition. inhibition, % at 10 µM. Q9P0U3. AID 624204. recombinant SENP1 catalytic domain, CyPet-SUMO1-YPet FRET cleavage. 0.21% of 360,000 active;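 active = inhibition at least 30% at 10 µM, raw YFP signal under a set limit, fluorescence ratio 0.5 to 1.5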;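 also: 0% = enzyme with DMSO and 100% = no enzyme wells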
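Material – human SENP1 catalytic domain · Input – SENP1 enzyme, 20 pM final · Compound dosing – single concentration of 10 µM compound, 0.5% DMSO final · Timing – enzyme reaction for 50 min at room temperature, dark · Measured by – FRET fluorescence in CFP and YFP emission channels · Control set – no-enzyme wells low, DMSO-plus-enzyme wells high control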
SENP8 conf – human SENP8 inhibition, confirmed. shares compounds with SENP7 block. Recombinant SENP8, Z-RLRGG-aminoluciferin luminescence, 60 min. inhibition, % at 12.5 µM. 40% of 6,200 active. AID 488912;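 active = mean inhibition across replicates above about 50%, limit read from the data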
SENP6 conf – human SENP6 inhibition, confirmed. shares compounds with SENP7 block. recombinant SENP6, Z-RLRGG-aminoluciferin luminescence. inhibition, % at 12.5 µM. 58% of 6,200 active. AID 488915
SENP7 confirm – human SENP7 inhibition, confirmed. shares compounds with SENP7 block. recombinant SENP7, Z-RLRGG-aminoluciferin luminescence, 40 min. inhibition, % at 12.5 µM. 69% of 6,200 active
Casp3 SENP sel – selectivity test for SENP inhibitors: human caspase-3 inhibition; shares compounds with SENP7 block; purified caspase-3, Z-DEVD-aminoluciferin luminescence, 60 min; inhibition, % at 12.5 µM; 60% of 6,200 active; AID 488918;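 active = mean inhibition above about 50%, limit read from the data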;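 also: plate controls were enzyme with DMSO for no effect and wells without caspase-3 for full effect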
Target sequence (P42574 28-227 limits assumed): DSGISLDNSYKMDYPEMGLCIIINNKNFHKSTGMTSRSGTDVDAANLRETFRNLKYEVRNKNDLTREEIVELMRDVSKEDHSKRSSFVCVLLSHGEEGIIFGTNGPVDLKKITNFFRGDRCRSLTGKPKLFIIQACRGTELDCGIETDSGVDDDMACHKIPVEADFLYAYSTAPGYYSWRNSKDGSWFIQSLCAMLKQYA
Luc interf – counter-screen for SENP inhibitors: luminescence interference | shares compounds with SENP7 block | Pre-incubated SENP8/Z-RLRGG-aminoluciferin, luciferase luminescence interference | inhibition, % at 12.5 µM | 39% of 6,200 active;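 active = mean inhibition above about 50% when retested at one dose, limit read from the data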;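 also: plate controls were DMSO wells with completed reaction for no effect and substrate without enzyme for full effect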
Numbers without * were called inactive. Most compounds without a hit are left out; they make up all but 2.6% or so of the library.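 The calls were made as follows, unless noted: active = mean inhibition above about 50% in the one-dose retest (limit read from the data); inactive = the rest.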

CCCc1nc(SCC(=O)c2ccc3c(c2)NC(=O)CO3)[nH]c(=O)c1CC was read as SENP8 block-1 5 and SENP1 inh 0.
Screening Cc1ccc(NC(=O)Nc2cccs2)cc1 returned Platelet DG rel 12, SENP6 block 64*, SENP8 block-1 4, SENP7 block 26, SENP8 block-2 55*, SENP1 inh 3, SENP8 conf 2, SENP6 conf 56*, SENP7 confirm 87*, Casp3 SENP sel 65* and Luc interf 9.
For Cc1cc(C)c(NC(=O)COC(=O)c2ccc([N+](=O)[O-])s2)c(C)c1 the results were Platelet DG rel 3, SENP6 block 15, SENP8 block-1 28, SENP7 block 24, SENP8 block-2 -15 and SENP1 inh 0.
For O=[N+]([O-])c1cccc(/C=N/Nc2ccccn2)c1 the results were Platelet DG rel 6, SENP6 block 56*, SENP8 block-1 24, SENP7 block 55*, SENP8 block-2 26, SENP1 inh 2, SENP8 conf -2, SENP6 conf -5, SENP7 confirm 74*, Casp3 SENP sel 17 and Luc interf -2.
`COc1ccc(C(=O)COC(=O)c2ccccc2O)c(OC)c1` gave SENP6 block 51*, SENP8 block-1 -20, SENP7 block 43, SENP8 block-2 31, SENP1 inh -5, SENP8 conf 51*, SENP6 conf 44, SENP7 confirm 37, Casp3 SENP sel 28 and Luc interf 29.
COc1ccc2oc(C(=O)OCC(=O)NCCc3ccccc3)c(C)c2c1 was read as Platelet DG rel 33, SENP6 block -8, SENP8 block-1 -430, SENP7 block 3, SENP8 block-2 18 and SENP1 inh -1.
Screening COc1ccccc1C(=O)NCCC(=O)N(C)Cc1ccc(C)o1 returned Platelet DG rel 19, SENP6 block 1, SENP8 block-1 -5, SENP7 block 0, SENP8 block-2 6 and SENP1 inh 0.
Screening COCCNC(=O)C[C@@H]1C[C@H]2c3cc(NC(=O)Nc4ccc(F)cc4)ccc3O[C@H]2[C@H](CO)O1 returned SENP8 block-1 5 and SENP1 inh 1.
COc1ccccc1N/C=C/c1onc(C)c1[N+](=O)[O-] was read as Platelet DG rel 64*, SENP6 block 99*, SENP8 block-1 22, SENP7 block 99*, SENP8 block-2 96*, SENP1 inh -24, SENP8 conf 84*, SENP6 conf 95*, SENP7 confirm 96*, Casp3 SENP sel 92* and Luc interf 11.
For O=C(Nc1ccc(N2CCCCC2)cc1)c1ccccc1 the results were Platelet DG rel 28, SENP6 block 84*, SENP8 block-1 14, SENP7 block 90*, SENP8 block-2 75*, SENP1 inh 0, SENP8 conf 5, SENP6 conf 85*, SENP7 confirm 98*, Casp3 SENP sel 92* and Luc interf 29.
Screening CCO/N=C(\N)c1[nH]ncc1Br returned Platelet DG rel 4, SENP6 block -6, SENP8 block-1 27, SENP7 block 3, SENP8 block-2 2 and SENP1 inh 2.
Screening O=C(O)C1C2CCC(O2)C1C(=O)Nc1ccc(Br)cc1F (stereo not given) returned Platelet DG rel -1, SENP8 block-1 20 and SENP1 inh 1.
Cc1noc(C)c1C(=O)Nc1nc2ccc(Cl)cc2s1 was read as Platelet DG rel -13, SENP6 block 96*, SENP8 block-1 -48, SENP7 block 94*, SENP8 block-2 95*, SENP1 inh 1, SENP8 conf 92*, SENP6 conf 96*, SENP7 confirm 101*, Casp3 SENP sel 93* and Luc interf 66*.
Screening O=C(/C=C\Nc1ccccn1)c1ccc(Cl)cc1 returned SENP6 block 95*, SENP8 block-1 -180, SENP7 block 8, SENP8 block-2 95*, SENP1 inh -33, SENP8 conf 36, SENP6 conf 77*, SENP7 confirm 88*, Casp3 SENP sel 75* and Luc interf 31.
`C[C@@H](CO)NC(=O)c1[nH]cnc1C(=O)Nc1ccc(CNC(=O)OC(C)(C)C)cc1` gave SENP8 block-1 5 and SENP1 inh 1.
For COc1cccc(/C=C/c2ccc3cccc(O)c3n2)c1 the results were Platelet DG rel 10, SENP6 block 93*, SENP8 block-1 -60, SENP7 block 92*, SENP8 block-2 89*, SENP1 inh 4, SENP8 conf 92*, SENP6 conf 95*, SENP7 confirm 102*, Casp3 SENP sel 90* and Luc interf 66*.
CC1(C)CC2CC(C)(CN2C(=O)c2ccc([N+](=O)[O-])cc2[N+](=O)[O-])C1 (stereo not given) was read as Platelet DG rel -3, SENP6 block 6, SENP8 block-1 15, SENP7 block 9, SENP8 block-2 -4 and SENP1 inh 4.
Screening CCCCCC(=O)N1C[C@@H](O)[C@H](n2cc(COC(=O)c3ccccc3)nn2)C[C@@H]1c1ccc(Cl)cc1 returned SENP8 block-1 -20 and SENP1 inh 1.
For CC(C)Cn1cc(C(=O)NCc2cccs2)c2c3ccccc3n(C)c2c1=O the results were Platelet DG rel 4, SENP6 block 3, SENP8 block-1 -314, SENP7 block 62*, SENP8 block-2 5, SENP1 inh -39, SENP8 conf -1, SENP6 conf 0, SENP7 confirm -5, Casp3 SENP sel -2 and Luc interf -6.
For O=C1/C(=C/c2ccsc2)N2CCC1CC2 the results were Platelet DG rel 0, SENP6 block -2, SENP8 block-1 23, SENP7 block 3, SENP8 block-2 4 and SENP1 inh 1.
